Results on twelve molecules are retold here after ChEMBL document CHEMBL2046278, “Development and evaluation of multifunctional agents for potential treatment of Alzheimer's disease: application to a pyrimidine-2,4-diamine template” (Bioorg Med Chem Lett, 2012).

The target of series [1] is T1, Beta-secretase 1 (Homo sapiens, UniProt P56817). Put plainly: Inhibition of BACE1.
Series [2] is described as follows: Selectivity ratio of IC50 for human AChE to IC50 for equine BuChE.
In another series the target is Acetylcholinesterase (Homo sapiens, UniProt P22303). The experiment in a line: Inhibition of human AChE using acetylthiocholine iodide as substrate after 5 mins by DTNB method.
Sequence of Acetylcholinesterase (P22303 whole entry): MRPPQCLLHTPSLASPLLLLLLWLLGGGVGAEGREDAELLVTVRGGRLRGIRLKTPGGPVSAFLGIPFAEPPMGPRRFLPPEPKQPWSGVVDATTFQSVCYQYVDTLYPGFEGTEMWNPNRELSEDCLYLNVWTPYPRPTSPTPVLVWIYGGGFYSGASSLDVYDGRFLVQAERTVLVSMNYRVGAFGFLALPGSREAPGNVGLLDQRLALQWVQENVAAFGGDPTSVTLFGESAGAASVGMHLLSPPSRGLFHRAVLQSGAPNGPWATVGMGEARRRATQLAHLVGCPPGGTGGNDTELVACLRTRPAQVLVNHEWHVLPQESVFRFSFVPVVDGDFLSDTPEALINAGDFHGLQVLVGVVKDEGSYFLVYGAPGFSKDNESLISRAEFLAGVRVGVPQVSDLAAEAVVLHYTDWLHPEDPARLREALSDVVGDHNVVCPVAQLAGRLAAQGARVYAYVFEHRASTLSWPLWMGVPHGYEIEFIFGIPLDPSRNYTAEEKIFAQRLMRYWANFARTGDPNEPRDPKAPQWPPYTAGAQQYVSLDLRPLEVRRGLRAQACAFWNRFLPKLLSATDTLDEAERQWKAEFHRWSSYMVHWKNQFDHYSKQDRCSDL
A short description of series [3]: Inhibition of self-induced amyloid beta (1 to 40) aggregation at 100 uM after 24 hrs by thioflavin T-based fluorescence analysis. Put shortly:
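Aβ1-40 peptide aggregating on its own, without hAChE, with test compound at 100 μM. Aggregation read by thioflavin T fluorescence and expressed as % inhibition. Reported as the mean of two separate experiments (n = 4), with deviation from the mean under 10% of the mean value.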

Series [4] is described as follows: Induction of disassembly of preformed amyloid beta (1 to 40) fibrils assessed as disaggregated fibrils at 10 uM after 3 days by transmission electron microscopic analysis. Put shortly:
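Aβ1-40 fibrils were preformed over a three-day pre-fibrillization period. Compound was then incubated with the fibrils at 10 μM, and fibril morphology and disassembly were examined by transmission electron microscopy.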

Series [5] can be described thus: Inhibition of amyloid beta (1 to 40) fibril formation at 10 uM coincubated with amyloid beta (1 to 40) peptide after 72 hrs by transmission electron microscopic analysis.
Another series has as its target Cholinesterase (Equus caballus, UniProt P81908). Put plainly: Inhibition of equine BuChE using butyrylthiocholine iodide as substrate after 5 mins by DTNB method.
Series [6] can be described thus: Cytotoxicity against human SH-SY5Y cells assessed as cell viability at 40 uM after 24 hrs by MTT assay. It is filed as cell-based. The following applies: read-out: Activity. A general note: Formazan colour is commonly taken as a measure of viable cells.
Series [7] deals with T1, Beta-secretase 1. Put plainly: Inhibition of BACE1 at 10 uM.

Active and inactive are the calls of the source. No cut-off for these calls is given here. Peptide text beside a SMILES is read from it. * marks the point of attachment. Cbz = O=C(OCc1ccccc1)*

Sequence of Cholinesterase (P81908 whole entry): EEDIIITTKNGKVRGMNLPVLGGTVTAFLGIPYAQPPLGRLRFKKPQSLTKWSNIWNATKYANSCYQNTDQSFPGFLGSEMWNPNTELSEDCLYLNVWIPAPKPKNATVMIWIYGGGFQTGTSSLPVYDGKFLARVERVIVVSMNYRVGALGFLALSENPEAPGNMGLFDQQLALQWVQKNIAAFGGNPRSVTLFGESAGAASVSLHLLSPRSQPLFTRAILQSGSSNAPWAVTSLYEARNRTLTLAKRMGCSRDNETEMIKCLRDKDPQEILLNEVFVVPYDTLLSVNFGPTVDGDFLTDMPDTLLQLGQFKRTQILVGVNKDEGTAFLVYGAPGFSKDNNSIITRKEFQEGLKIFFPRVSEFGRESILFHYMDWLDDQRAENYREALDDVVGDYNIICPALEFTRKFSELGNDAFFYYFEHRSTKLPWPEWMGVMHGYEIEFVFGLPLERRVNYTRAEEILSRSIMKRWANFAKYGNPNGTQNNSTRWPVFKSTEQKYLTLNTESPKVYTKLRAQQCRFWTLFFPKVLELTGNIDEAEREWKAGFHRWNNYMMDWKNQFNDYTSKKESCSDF
T1 sequence (P56817 whole entry): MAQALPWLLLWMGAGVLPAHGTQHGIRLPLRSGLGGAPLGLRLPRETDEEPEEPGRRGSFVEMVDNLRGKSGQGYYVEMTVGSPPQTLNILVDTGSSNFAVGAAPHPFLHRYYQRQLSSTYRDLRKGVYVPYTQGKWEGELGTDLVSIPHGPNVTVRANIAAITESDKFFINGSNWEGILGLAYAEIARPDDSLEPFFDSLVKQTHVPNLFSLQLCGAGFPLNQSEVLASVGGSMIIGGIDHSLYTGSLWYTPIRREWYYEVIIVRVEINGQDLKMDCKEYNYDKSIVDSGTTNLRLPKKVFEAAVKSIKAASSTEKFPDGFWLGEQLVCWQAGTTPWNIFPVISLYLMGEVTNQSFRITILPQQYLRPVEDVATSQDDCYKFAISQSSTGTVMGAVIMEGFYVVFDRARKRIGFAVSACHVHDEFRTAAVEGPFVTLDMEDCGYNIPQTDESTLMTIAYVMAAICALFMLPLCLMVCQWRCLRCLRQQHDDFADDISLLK

Broadly, the IC50 is the point on the concentration scale where inhibition reaches its midpoint. A high value points to weaker potency in that assay. With `CC(C)C[C@@H](C=O)NC(=O)[C@H](CC(C)C)NC(=O)[C@@H](NC(=O)OCc1ccccc1)C(C)C` (Cbz-Val-Leu-Leu-aldehyde), the IC50 at Beta-secretase 1 [1] came out at 14 µM.

In general, inhibition refers to the percentage by which the read-out fell short of the control. In the case of `Clc1ccc(CNc2ccnc(NC3CCN(Cc4ccccc4)CC3)n2)cc1`, in [2], the Ratio IC50 was determined as 3.1. In addition, the IC50 was 8.8 µM at Acetylcholinesterase, 3.2 µM at Beta-secretase 1 [1] and 2.8 µM at Cholinesterase. The molecule further had an inhibition in series [3] of 42.6%. The inhibition entry in [4] and in [5] was “Active” each time.

As for `Fc1ccc(CNc2ccnc(NC3CCN(Cc4ccccc4)CC3)n2)cc1`, in series [2], the Ratio IC50 was 3.5. The 50% inhibitory concentration (IC50) against Acetylcholinesterase was determined as 7.7 µM; against Beta-secretase 1 [1] it was 0.7 µM; on Cholinesterase, 2.2 µM. The molecule also returned an inhibition in [3] of 29.8%.

As to `COc1cc(CNc2ccnc(NC3CCN(Cc4ccccc4)CC3)n2)cc(OC)c1OC`, the Ratio IC50 in series [2] came to 1.3. In addition, the half-inhibitory concentration (IC50) against Acetylcholinesterase was determined as 10.3 µM; against Beta-secretase 1 [1] it was 8.9 µM; on Cholinesterase, 7.7 µM. In addition, in series [3], the inhibition result was “inactive”.

Take `Clc1cccc(CNc2ccnc(NC3CCN(Cc4ccccc4)CC3)n2)c1`: the Ratio IC50 in series [2] is 3.1. The half-inhibitory concentration (IC50) is 7.7 µM against Acetylcholinesterase, 0.6 µM against Beta-secretase 1 [1] and 2.5 µM against Cholinesterase. In addition, in series [3], the inhibition came to 39.9%.

Consider `Cc1ccc(CNc2ccnc(NC3CCN(Cc4ccccc4)CC3)n2)cc1`, for which the Ratio IC50 in [2] was determined as 5.2. In addition, the IC50 on Acetylcholinesterase was determined as 12.9 µM; on Beta-secretase 1 [1] it was 11.1 µM; at Cholinesterase, 2.5 µM. In series [3], the inhibition is 21.9%.

As for `COc1ccc(CNc2ccnc(NC3CCN(Cc4ccccc4)CC3)n2)cc1`, the Ratio IC50 in series [2] was 1.9. In addition, the IC50 is 9.4 µM against Acetylcholinesterase, 0.6 µM against Beta-secretase 1 [1] and 4.9 µM on Cholinesterase. In series [3], this molecule came in with an inhibition of 18.2%.

`c1ccc(CN2CCC(Nc3nccc(NCc4ccc5c(c4)OCO5)n3)CC2)cc1`: the Ratio IC50 in series [2] is 3.2. Besides, the IC50 against Acetylcholinesterase stood at 12.6 µM; against Beta-secretase 1 [1], 1.4 µM; against Cholinesterase it was 3.9 µM. Moreover, the inhibition in [3] was 18.6%.

Consider `Clc1ccccc1CNc1ccnc(NC2CCN(Cc3ccccc3)CC2)n1`, for which, in series [2], the Ratio IC50 came out at 3.2. The results for the half-inhibitory concentration (IC50) against Acetylcholinesterase, on Beta-secretase 1 [1] and on Cholinesterase were 7.7 µM, 1.7 µM and 2.4 µM, respectively. The same molecule came in with an inhibition in series [3] of 42.2%.

In turn, `COc1ccc2c3c1O[C@H]1C[C@@H](O)C=C[C@@]31CCN(C)C2` displayed an inhibition in series [3] of 48%. The inhibition entry in series [5] was “Active”.

Consider `COc1ccc(CNc2ccnc(NC3CCN(Cc4ccccc4)CC3)n2)cc1OC`, for which, in series [2], the Ratio IC50 came out at 0.9. Also, the IC50 was found to be 9.9 µM against Acetylcholinesterase and 11.4 µM on Cholinesterase. Further, the viability at 24 h, 40 µM in series [6] was 81%. Besides, the inhibition came out at 17.4% in [3] and 34% against Beta-secretase 1 [7].

As for `Brc1ccc(CNc2ccnc(NC3CCN(Cc4ccccc4)CC3)n2)cc1`, in series [2], the Ratio IC50 came out at 2.4. Also, the IC50 amounted to 9.9 µM against Acetylcholinesterase and 4.1 µM against Cholinesterase. The inhibition in series [3] was found to be 48.4%; on Beta-secretase 1 [7] it was 33%. Besides, the inhibition result in [4] and in series [5] was “Active” throughout.
